M1 ag = human M1 muscarinic receptor agonists, primary screen, Fluo-8 calcium fluorescence, CHO-K1 cells, HTS | Muscarinic acetylcholine receptor M1 (Homo sapiens), P11229 | CHO-K1 hM1, agonist mode; 0% DMSO, 100% acetylcholine EC100 | 360,000 tested, 0.33% active | activation, % at 3 µM;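 active means activation above the run's mean compound activation plus 3 SD, cut at about 16% in these data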;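 further: peak over basal fluorescence ratio within a 140 s kinetic read after compound addition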
M1 PAM = human M1 muscarinic receptor positive allosteric modulators, primary screen, CHO-K1 cells, Fluo-8 calcium fluorescence, 1536-well; Muscarinic acetylcholine receptor M1 (Homo sapiens), P11229; CHO-K1 hM1, ACh EC20; 0% = ACh EC20, 100% = maximal ACh; activation, % at 3 µM; 360,000 tested, 0.088% active; AID 588819, 2011; in the data active means activation above about 19%, passing the limit was not always enough
CHRM5 agonist = human M5 muscarinic receptor agonists, primary screen, CHO-K1 cells, Fluo-8 calcium fluorescence; activation, % at 3 µM; 360,000 tested, 0.19% active; CHO-K1 hM5 cells; 0% DMSO wells, 100% maximal acetylcholine response;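 active means activation above the run's mean over test compounds plus 3 SD, cut at about 23% in these data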;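 further: signal is peak over basal fluorescence ratio across the kinetic read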
Target sequence (P08912 whole entry, looked up): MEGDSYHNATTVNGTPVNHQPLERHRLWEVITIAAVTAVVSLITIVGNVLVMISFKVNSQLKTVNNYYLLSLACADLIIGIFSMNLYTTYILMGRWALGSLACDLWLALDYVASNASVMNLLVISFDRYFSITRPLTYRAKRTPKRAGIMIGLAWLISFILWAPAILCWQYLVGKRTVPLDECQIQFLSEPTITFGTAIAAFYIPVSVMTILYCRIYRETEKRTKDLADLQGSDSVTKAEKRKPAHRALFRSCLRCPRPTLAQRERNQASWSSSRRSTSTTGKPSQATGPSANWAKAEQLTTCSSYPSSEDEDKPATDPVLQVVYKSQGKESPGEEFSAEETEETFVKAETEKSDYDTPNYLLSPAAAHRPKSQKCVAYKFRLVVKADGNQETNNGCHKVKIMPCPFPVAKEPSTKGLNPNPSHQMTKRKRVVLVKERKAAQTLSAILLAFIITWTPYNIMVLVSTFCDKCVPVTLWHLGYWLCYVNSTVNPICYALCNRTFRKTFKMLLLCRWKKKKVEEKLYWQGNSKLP
M5 antag = human M5 muscarinic receptor antagonists, primary screen, CHO cells, Fluo-8 calcium fluorescence; Muscarinic acetylcholine receptor M5 (Homo sapiens), P08912; CHO-hM5 cells, ACh EC80; inhibition, % at 3 µM; 360,000 tested, 0.59% active; AID 624040, 2012;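 active means inhibition above a per-plate cutoff, the mean of that plate's test compounds plus 3 SD, cut at about 27% in these data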;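 further: 0% = acetylcholine EC80 with DMSO and 100% = DMSO without agonist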
CHRM1 antagonist = human M1 muscarinic receptor antagonists, primary screen, CHO-K1 cells, Fluo-8 calcium fluorescence, 1536-well | Muscarinic acetylcholine receptor M1 (Homo sapiens), P11229 | CHO-K1 hM1, ACh EC80 antagonist | inhibition, % at 3 µM | 360,000 tested, 1.3% active | AID 588852, 2011;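 active means percent inhibition above its own plate's cutoff, namely the mean of that plate's compound wells plus 3 SD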;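 further: peak over basal fluorescence ratio during 140 s after agonist addition; 0% = ACh EC80 plus DMSO and 100% = DMSO alone without agonist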
M5 PAM = human M5 muscarinic receptor positive allosteric modulators, primary screen, CHO-K1 cells, Fluo-8 calcium fluorescence; CHO-K1 hM5, ACh EC20 PAM; 0% = ACh EC20, 100% = ACh EC100; Muscarinic acetylcholine receptor M5 (Homo sapiens), P08912; activation, % at 3 µM; 360,000 tested, 0.3% active;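 active means activation above the run cutoff, the mean activation of all test compounds plus 3 SD, cut at about 18% in these data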
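System: CHO-K1 hM5 cells. Reagent: acetylcholine, EC20 level. Compound dosing: single dose, 3 µM nominal final test concentration. Timing: Post-acetylcholine fluorescence recording 140 s. Detection: Fluo-8 calcium fluorescence. Read-out: % activation, ACh-normalized. Benchmarks: ACh EC20 and EC100 wells. Repeats: singlicate, one well per test compound.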
* marks the source's active call; other numbers are inactive results; . = no result shown. A selection: hits, their analogues and other compounds. The true share with any hit is near 2%.

SMILES	M1 ag	M1 PAM	CHRM5 agonist	M5 antag	CHRM1 antagonist	M5 PAM
CC1(C(=O)NCc2ccco2)Cc2c(-c3ccc(C(N)=O)cc3)ccnc2O1 (stereo not given)	-1	11	2	-1	-17	0
CC(C)N(CCn1c(SCC(=O)N2CC(=O)Nc3ccccc32)nc2ccccc2c1=O)C(C)C	-6	-23	-12	3	61*	0
O=C(NC1CCCCC1)C(c1ccccc1)N1CCCC1 (stereo not given)	-6	-26	-13	12	80*	-29
CC(C)Nc1ncnc2c1ncn2[C@H]1CN(Cc2cccs2)C[C@@H](CO)O1	6	14	0	-11	-17	4
CC(CC(=O)N1CCN(c2cccc(Cl)c2)CC1)S(=O)(=O)c1ccc2c(c1)NC(=O)CO2 (stereo not given)	4	-21	-3	9	66*	-4
FC(F)(F)c1cccc(NC(=S)NC(c2ccccc2)c2ccccc2)c1	-4	-10	2	27*	18	-19
O=c1c(O)c(-c2ccc(O)c(O)c2)oc2cc(O)cc(O)c12	7	16	10	-15	-20	21*
COc1ccccc1NC(=O)c1ccc(NC(=O)COC(=O)C2(C)CC2(Cl)Cl)cc1 (stereo not given)	-4	-11	2	29*	23	-19
O=C(NCCN1CCOCC1)c1ccc2c(c1)N(Cc1ccccc1)C(=O)CS2	-8	-21	-12	4	30*	-2
Cn1c(-c2ccncc2)nc2ccccc21	-5	3	0	4	-5	1
CN(C)C(=O)COC(=O)c1cc(Cl)cc(Cl)c1N	-2	10	-1	-7	-9	0
CCOC(=O)c1cc2n(n1)C(C(F)(F)C(F)(F)F)CC(C)N2 (stereo not given)	17*	19	-1	11	-33	-2
CC(=O)c1ccc(NC(=S)NC(C)c2ccc(Cl)cc2Cl)cc1 (stereo not given)	3	-1	14	29*	16	-15
CC(=O)Oc1ccccc1Cn1c(C)c(C(=O)NCc2cccc(Cl)c2)sc1=O	1	8	3	0	-15	-1
CC(CCl)n1c(=O)c2ccccc2n1S(C)(=O)=O (stereo not given)	.	.	1	12	.	-6
O=C(NC(NC(=S)Nc1cccc(C(=O)O)c1)C(Cl)(Cl)Cl)OCc1ccccc1 (stereo not given)	-2	10	1	-6	-1	6
COc1ccc2[nH]c3c(c2c1)CCN1C(=O)C(CC(=O)NCc2cccc(C(F)(F)F)c2)C[C@H](C(=O)N(C(C)C)C(C)C)[C@@]31C (stereo not given in full)	-6	16	-1	-11	-27	-3
CC1(C)N=C(N)N=C(N)N1CCCCc1ccccc1	-8	-27	-12	19	52*	-32
Cc1ccc2c(c1)nnn2C1CCN(S(=O)(=O)c2ccc(C(=O)N3C(C)CCCC3C)cc2)CC1 (stereo not given)	1	-12	-6	22	33*	-37
N#Cc1ccc(CN2CCN(C(=O)C3CC(=O)N(c4ccc5c(c4)OCCO5)C3)CC2)cc1 (stereo not given)	-2	9	1	-2	-19	3
CC1=NOC(=O)/C1=C/c1ccc(-c2ccc(Cl)cc2)o1	4	-1	2	17	21	-7
CC[N+](CC)(CC)CCC(O)(c1ccccc1)C1CCCCC1 (stereo not given)	-5	-25	-1	99*	98*	-18
Cn1c(=O)oc2cc(S(=O)(=O)CCC(=O)N3CCN(c4ccccc4F)CC3)ccc21	0	11	11	11	-12	37*
Cc1cccc(OCC(=O)Nc2ccc(C(=O)Nc3ccccc3C(=O)O)cc2)c1	0	9	3	2	-10	2
COc1ccc(Cl)cc1NC(=O)CN(C)C(=O)c1cc(-c2ccncc2)nc2ccccc12	-2	-8	3	27*	23	-25
SMILES	M1 ag	M1 PAM	CHRM5 agonist	M5 antag	CHRM1 antagonist	M5 PAM
COC(=O)[C@@]1(Cc2ccc(F)cc2)[C@H]2c3cc(C(=O)N(C)C)n(CCc4c[nH]c5ccc(O)cc45)c3C[C@H]2CN1C(=O)c1ccccc1	.	.	5	5	.	-2
COc1ccccc1CNc1ncc(-c2ccccc2)n1C	-10	-20	-2	7	23	-9
CC(=O)Nc1cccc(NC(=O)c2ccc(S(=O)(=O)NCc3ccco3)cc2)c1	-3	4	0	-3	-1	5
NC(=O)c1ccsc1NC(=O)COC(=O)/C=C/c1ccccc1	1	-23	7	23	50*	-30
CN(C(=O)c1ccccc1OCc1ccc(Cl)cc1)c1ccccc1	-6	-23	-6	8	75*	-32
Cc1ccc([N+](=O)[O-])c(OCCCN2CCC(Cc3ccccc3)CC2)c1	-9	-29	8	22	76*	-18
Nc1ccn([C@@H]2O[C@H](C(=O)NCC(F)(F)F)[C@@H](O)[C@H]2O)c(=O)n1	-6	8	1	1	-10	3
Cc1c(C(=O)Nc2ccc3c(c2)OCCO3)sc2nc(-c3ccccc3)cn12	0	-24	6	28*	42*	-25
CCN(CC)CCOCCOC(=O)C(CC)(CC)c1ccccc1	-6	-20	-21	9	38*	-17
COCCN1C(=O)C(=O)/C(=C(/O)c2ccc(C)cc2)C1c1ccccn1 (stereo not given)	-3	10	-1	-7	-16	6
C(=C\c1ccccc1)/CN1CCN(C(c2ccnc3ccccc23)c2nnnn2-c2ccc3c(c2)OCCO3)CC1 (stereo not given)	-6	-9	-7	1	-16	-5
CCOC(=O)c1nnc(-c2ccc(C)cc2)nc1Sc1cccc(Cl)c1	-4	2	-3	-1	-8	-1
O=C(c1ccc(-c2cc(Cl)ccc2Cl)o1)N1CCOCC1	0	12	3	-9	-12	19*
O=c1c2[nH]c3ccccc3c2ncn1CCC1=CCCCC1	-2	6	-1	3	-5	3
COc1ccc(NC(=O)C2CCN(C(=O)c3ccccc3)CC2)c(OC)c1	-12	-21	1	7	61*	3
O=S(=O)(Nc1ccc(C(O)(C(F)(F)F)C(F)(F)F)cc1)c1cccc2cccnc12	-3	-2	1	4	-4	-2
CCOc1ccccc1CN1CCN(CC2=Cc3cc(OC)ccc3OC2)CC1CCO (stereo not given)	-7	-19	-11	2	34*	-4
